The text below walks through data of ChEMBL document CHEMBL1156515.

Each structure is given as a SMILES string. The source made the active and inactive calls. The rule behind the calls is not given here. Where only a bound is given, the exact number is not on record here.

Assay [1] concerns the target 5'-AMP-activated protein kinase catalytic subunit alpha-1 (Rattus norvegicus) (UniProt P54645). The assay is described as follows: Effect on GST fused rat AMPKalpha1 (1-333) kinase activation in presence of recombinant CaMKKbeta by Western blot. The procedure, abridged: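 GST fusions of rat AMPKα1 kinase domain, with or without the autoinhibitory region, made in bacteria and glutathione-Sepharose purified. Pre-incubated with MgATP with or without recombinant human CaMKKβ to phosphorylate Thr-172. Activity then measured with or without 1 µM compound, or samples Western blotted with anti-GST and anti-pT172.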
Background: Immunoblotting shows a protein as a band on a membrane.

For assay [2], the species on record is Mus musculus. The assay is described as follows: Effect on acetyl-CoA carboxylase phosphorylation in LKB1-/-mouse longus muscle tissue at 2 mM uM by Western blot. It is filed as tissue-based. The method, boiled down:
(§1)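 EDL muscle from fasted LKB1+/+ or muscle-LKB1−/− mice, incubated 1 hr at 37°C in KRB pH 7.4 with 2 mM pyruvate, gassed 95% O2/5% CO2, with 2 mM AICAR. Lysates immunoblotted with phospho-Thr172 AMPK and phospho-ACC antibodies; ECL bands quantified by CCD imaging.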

The species entered for assay [3] is Rattus norvegicus. In words: Effect on interaction between rat GST fused AMPK glycogen binding domain and glycogen at 0.5 uM. The method, boiled down:
(§2)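 β1 glycogen-binding domain (residues 65-182) fused to GST, expressed in E. coli BL21 and glutathione-purified. 2 µg incubated with bovine liver glycogen coupled to Sepharose in 50 mM Tris-HCl pH 7.5, 150 mM NaCl with compound. Load, supernatant and pellet anti-GST immunoblotted on infrared imager.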

The species entered for assay [4] is Mus musculus. The assay is described as follows: Increase in acetyl-CoA carboxylase phosphorylation in TAK1-/- mouse embryonic fibroblast at 100 uM after 1 hr by densitometry. The method, boiled down:
(§3)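 TAK1+/+ and TAK1−/− MEFs treated with 100 µM compound for 1 hr; lysates Western blotted and ACC phosphorylation quantified by densitometry in arbitrary units. Means ± SEM of duplicates, representative of 2 or more experiments.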

The species entered for assay [5] is Mus musculus. In words: Effect on AMPK phosphorylation in LKB1-/- mouse longus muscle tissue at 100 uM by Western blot. The format is tissue-based. The procedure, abridged: (§4)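 Extensor digitorum longus from overnight-fasted LKB1+/+ or muscle-specific LKB1−/− mice, mounted and incubated 1 hr at 37°C in KRB (pH 7.4, 2 mM pyruvate, gassed 95% O2/5% CO2) with compound (stock in DMSO); controls 0.1% DMSO. Muscles snap-frozen; lysates Western blotted for pT172 AMPK and pACC.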

The species named for assay [6] is Rattus norvegicus. In words: Protection against dephosphorylation of rat AMPK incubated with protein phosphatase 2Calpha at 1 uM in presence of magnesium. The procedure, abridged: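 Purified rat liver AMPK incubated with recombinant protein phosphatase-2Cα (9 ng) plus 5 mM MgCl2 with or without 1 µM compound; remaining AMPK activity measured. Controls lacked Mg2+ or added 200 µM AMP.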

Assay [7] is filed under the species Rattus norvegicus. The assay is described as follows: Effect on interaction between rat GST fused AMPK glycogen binding domain and glycogen at 5 uM. The procedure, abridged:
as §2

For assay [8], the species on record is Mus musculus. The assay is described as follows: Effect on acetyl-CoA carboxylase phosphorylation in mouse embryonic fibroblasts expressing AMPK-alpha1+/+alpha2+/+ at 100 uM after 15 mins by Western blot.
The species named for assay [9] is Mus musculus. In words: Effect on acetyl-CoA carboxylase phosphorylation in wild type LKB1+/+ mouse longus muscle tissue at 100 uM by Western blot. It is filed as tissue-based. The procedure, abridged: as §4
Assay [10] is filed under the species Mus musculus. In words: Effect on AMPK phosphorylation in LKB1-/- mouse longus muscle tissue at 2 mM uM by Western blot. It is filed as tissue-based. The method, boiled down: as §1
In assay [11] the test system is HeLa. In words: Reduction of acetyl-CoA carboxylase phosphorylation in HeLa cells at 100 uM after 1 hr in presence of STO-609 by densitometry. The format is cell-based. The procedure, abridged:
(§5)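 HeLa cells exposed to 100 µM compound for 1 hr, with or without a 1 hr pretreatment with STO-609 (10 µg/ml). Lysates Western blotted for phospho-ACC, quantified by densitometry in arbitrary units. Means ± SEM of duplicates; 2 or more experiments.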

Assay [12] deals with HeLa. In words: Effect on AMPK activation in HeLa cells at 100 uM after 1 hr by immunoprecipitate kinase assay. It is filed as cell-based. The method, boiled down: (§6)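 HeLa cells (MEM, 10% FBS, NEAA, penicillin/streptomycin) given 100 µM compound for 1 hr, with or without STO-609 (10 µg/ml) for 1 hr beforehand. Lysates in ice-cold NP-40 buffer; AMPK activity by immunoprecipitate kinase assay and Thr-172 phosphorylation by Western blot. Means ± SEM of duplicates, representative of 2 or more experiments.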

Assay [13] has as its system HeLa. The assay is described as follows: Effect on AMPK phosphorylation in HeLa cells at 100 uM after 1 hr by immunoprecipitate kinase assay. The format is cell-based. The method, boiled down: as §6
Assay [14] is filed under the species Mus musculus. In words: Effect on AMPK phosphorylation in wild type LKB1+/+ mouse longus muscle tissue at 100 uM by Western blot. The format is tissue-based. The procedure, abridged: as §4
Assay [15] relates to HeLa. In words: Effect on acetyl-CoA carboxylase phosphorylation in HeLa cells at 100 uM after 1 hr by densitometry. It is filed as cell-based. The procedure, abridged:
as §5

A further assay deals with Hepatocyte. In words: Effect on acetyl-CoA carboxylase phosphorylation in wild type AMPK expressing mouse AMPK-alpha1+/+alpha2+/+ primary hepatocytes upto 200 uM after 4 hrs by Western blot. It is filed as cell-based. The procedure, abridged: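 Primary hepatocytes from AMPKα1+/+α2+/+ mice exposed to compound concentrations up to 200 µM for 4 hr. Lysates immunoblotted with phosphospecific and total ACC antibodies.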

Assay [16] is filed under the species Mus musculus. The assay is described as follows: Effect on acetyl-CoA carboxylase phosphorylation in LKB1-/-mouse longus muscle tissue at 100 uM by Western blot. The format is tissue-based. The procedure, abridged:
as §4

Assay [17] is filed under the species Mus musculus. The assay is described as follows: Effect on AMPK phosphorylation in wild type LKB1+/+ mouse longus muscle tissue at 2 mM uM by Western blot. It is filed as tissue-based. The procedure, abridged: as §1
Assay [18] addresses Serine/threonine-protein kinase pim-3 (Homo sapiens) (UniProt Q86V86). In words: Inhibition of PIM3 at 10 uM. The procedure, abridged: (§7)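 Single-concentration selectivity screen at 10 µM across a 76-protein-kinase panel, assayed per earlier methods. Duplicate assays; activity expressed as % of no-compound control ± standard deviation.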
The species entered for assay [19] is Mus musculus. The assay is described as follows: Effect on acetyl-CoA carboxylase phosphorylation in wild type LKB1+/+ mouse longus muscle tissue at 2 mM uM by Western blot. The format is tissue-based. The method, boiled down: as §1
Assay [20] has as its system HeLa. In words: Reduction of AMPK activation in HeLa cells at 100 uM after 1 hr in presence of STO-609 by immunoprecipitate kinase assay. It is filed as cell-based. The method, boiled down:
as §6

Assay [21] is filed under the species Mus musculus. The assay is described as follows: Effect on acetyl-CoA carboxylase phosphorylation in mouse embryonic fibroblasts expressing AMPK-alpha1+/+alpha2+/+ upto 300 uM by Western blot. The method, boiled down:
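MEFs from AMPKα1+/+/α2+/+ mice (DMEM, 10% FBS, NEAA, 1 mM pyruvate, antibiotics) given compound at graded concentrations up to 300 µM for 1 h. Lysates Western blotted for phospho- and total ACC, quantified by densitometry (arbitrary units). Means ± SEM of duplicates, representative of 2 or more experiments.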

The species named for assay [22] is Mus musculus. In words: Effect on acetyl-CoA carboxylase phosphorylation in mouse embryonic fibroblasts expressing AMPK-alpha1+/+alpha2+/+ at 100 uM upto1 hrs by Western blot.
For assay [23], the species on record is Mus musculus. In words: Increase in acetyl-CoA carboxylase phosphorylation in TAK1+/+ mouse embryonic fibroblast at 100 uM after 1 hr by densitometry. The method, boiled down:
as §3

Assay [24] concerns HeLa. The assay is described as follows: Reduction of AMPK phosphorylation in HeLa cells at 100 uM after 1 hr in presence of STO-609 by immunoprecipitate kinase assay. The format is cell-based. The procedure, abridged: as §6
The target of assay [25] is 5'-AMP-activated protein kinase catalytic subunit alpha-1 (Rattus norvegicus) (UniProt P54645). The assay is described as follows: Activation of rat AMPK alpha-1-alpha-2beta-1-gamma-1 kinase upto 5 uM in presence of saturating concentration of 200 uM AMP.
5'-AMP-activated protein kinase catalytic subunit alpha-1 (Rattus norvegicus), sequence (P54645 whole entry, the tested form may be a part): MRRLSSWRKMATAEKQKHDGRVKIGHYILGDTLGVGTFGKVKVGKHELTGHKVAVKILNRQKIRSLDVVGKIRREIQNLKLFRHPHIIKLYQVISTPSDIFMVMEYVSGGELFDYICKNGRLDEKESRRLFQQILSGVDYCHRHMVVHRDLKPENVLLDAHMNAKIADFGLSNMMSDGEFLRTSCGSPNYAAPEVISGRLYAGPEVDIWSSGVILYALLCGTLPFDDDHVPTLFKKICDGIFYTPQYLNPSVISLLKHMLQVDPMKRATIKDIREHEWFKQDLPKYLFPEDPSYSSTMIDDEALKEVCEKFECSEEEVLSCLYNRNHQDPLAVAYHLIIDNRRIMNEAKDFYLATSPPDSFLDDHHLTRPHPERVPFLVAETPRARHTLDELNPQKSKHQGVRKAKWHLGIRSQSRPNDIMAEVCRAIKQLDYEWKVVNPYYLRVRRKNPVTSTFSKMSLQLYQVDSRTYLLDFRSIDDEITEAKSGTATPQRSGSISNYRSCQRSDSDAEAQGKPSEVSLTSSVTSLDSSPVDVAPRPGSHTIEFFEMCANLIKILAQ
The target of assay [26] is Serine/threonine-protein kinase pim-1 (Homo sapiens) (UniProt P11309). The assay is described as follows: Inhibition of PIM1 at 10 uM. The procedure, abridged:
as §7

Assay [27] relates to HeLa. In words: Effect on AMPK phosphorylation in HeLa cells at 100 uM after 1 hr by immunoprecipitate kinase assay.
The species entered for assay [28] is Rattus norvegicus. In words: Effect on GST fused rat AMPKalpha1 T172D mutant kinase.
For assay [29], the species on record is Mus musculus. In words: Effect on acetyl-CoA carboxylase phosphorylation in mouse embryonic fibroblasts expressing AMPK-alpha1+/+alpha2+/+ upto 300 uM after 4 hrs by Western blot.
Assay [30] relates to HeLa. The assay is described as follows: Effect on acetyl-CoA carboxylase phosphorylation in HeLa cells at 1 uM after 5 mins by densitometry. The format is cell-based. The method, boiled down: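 HeLa cells grown in MEM with 10% FBS, NEAA and antibiotics. Cells were exposed for 5 min, with or without 1 h STO-609 (10 µg/ml) pretreatment, then lysed in NP-40 buffer. Lysates (10-30 µg protein) were Western blotted for phospho-ACC with ECL detection, and densitometry was given in arbitrary units. Means ± SEM of duplicates, representative of 2 or more experiments.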

Assay [31] concerns HeLa. In words: Effect on AMPK activation in HeLa cells at 1 uM after 5 mins by immunoprecipitate kinase assay. The format is cell-based. The procedure, abridged: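 HeLa cells grown in Minimum Essential Eagle's Medium with 10% FBS, NEAA, penicillin and streptomycin. Cells were exposed for 5 min, with or without 1 h pretreatment with STO-609 (10 µg/ml). They were lysed in ice-cold NP-40 buffer, and AMPK activity was measured by immunoprecipitate kinase assay. Means ± SEM of duplicates, representative of 2 or more experiments.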

Serine/threonine-protein kinase pim-1 (Homo sapiens), sequence (P11309 whole entry, looked up): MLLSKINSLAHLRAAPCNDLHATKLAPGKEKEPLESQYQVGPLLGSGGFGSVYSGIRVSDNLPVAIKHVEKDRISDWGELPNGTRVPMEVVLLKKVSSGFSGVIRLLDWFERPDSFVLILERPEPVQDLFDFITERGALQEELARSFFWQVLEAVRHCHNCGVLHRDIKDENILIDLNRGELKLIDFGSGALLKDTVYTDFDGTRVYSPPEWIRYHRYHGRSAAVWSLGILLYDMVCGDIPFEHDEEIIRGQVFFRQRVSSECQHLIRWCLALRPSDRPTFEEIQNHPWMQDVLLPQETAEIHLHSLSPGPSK

As for `N#Cc1c(O)c2c(-c3ccc(-c4ccccc4O)cc3)csc2[nH]c1=O`, the result (in assay [1]; in the assay listed under Mus musculus [2]; in the assay filed under Rattus norvegicus [3]; in the assay listed under Mus musculus [5]; in the assay listed under Rattus norvegicus [7]; in the assay listed under Mus musculus [10]) was inactive. Moreover, the result in the assay listed under Mus musculus [16] and in the assay filed under Rattus norvegicus [28] was inactive. The result in the assay filed under Mus musculus [4], in the assay filed under Rattus norvegicus [6], in the assay filed under Mus musculus [8], in the assay filed under Mus musculus [9], in the assay with HeLa [11] and in the assay with HeLa [12] was Active. Also, the result with HeLa [13], in the assay listed under Mus musculus [14], in the assay with HeLa [15], in the assay on Hepatocyte, in the assay filed under Mus musculus [17] and in the assay listed under Mus musculus [19] was Active. Also, the result in the assay with HeLa [20], in the assay filed under Mus musculus [21], in the assay filed under Mus musculus [22], in the assay filed under Mus musculus [23], in the assay with HeLa [24] and in the assay with HeLa [27] was Active. For the same compound, the inhibition in [18] and in [26] was greater than 50% in each case. In addition, the Activity in assay [25] was 1.4.

As for `NC(=O)c1ncn([C@@H]2O[C@H](COP(=O)(O)O)[C@@H](O)[C@H]2O)c1N`, the result in the assay filed under Mus musculus [29] was Active.

Regarding `CC(O)[C@]1(C)CC[C@H]([C@]2(C)CC[C@@H](C[C@H](O)[C@H](C)[C@H](O)[C@H](C)/C=C/C[C@@H](C)C[C@@H](C)/C(O)=C/C(=O)[C@@H](C)C[C@@H](C)C[C@H](C)CCC(=O)O)O2)O1` (single isomer, unassigned), the result in the assay on HeLa [30] and with HeLa [31] was Active.

By inhibition is commonly meant the share of the control response that was lost under treatment. A high value points to strong suppression.
